One block for each molecule: values may come before it. Calls of active or inactive are those of the source. No cut-off for these calls is given here.
Assays:
[1] = Drug metabolism at 2 mM at acidic pH after 5 days by 31P NMR method; format: physicochemical; details: read-out: Drug metabolism
[2] = Half life of the compound at pH 7.4; format: physicochemical
[3] = Drug level treated with UTP 5'-O-Palpha,alpha-dithiophosphate at 2 mM at pH 11.7 at room temperature after 25 days by 31P NMR method; format: physicochemical; details: pH 11.7, 600 h, 2000 µM
[4] = Drug level treated with diuridine 5'-O-Palpha,alpha,5''-O-Palpha,alpha-tetrathiotetraphosphate at 2 mM at pD 12.6 at room temperature after 16 days by 31P NMR method; format: physicochemical; details: 384 h, 2000 µM
[5] = Drug level treated with UTP 5'-O-Palpha,alpha-dithiophosphate-beta,gamma-methylene at 2 mM at pH 11.7 at room temperature after 25 days by 31P NMR method; format: physicochemical; details: pH 11.7, 600 h, 2000 µM
[6] = target: T1, Ectonucleotide pyrophosphatase/phosphodiesterase family member 1 (Homo sapiens) (UniProt P22413); assay: Inhibition of human NPP1 at 100 uM using pNP-TMP as substrate preincubated for 3 mins followed by substrate addition measured after 15 mins relative to control
T1 sequence (whole entry): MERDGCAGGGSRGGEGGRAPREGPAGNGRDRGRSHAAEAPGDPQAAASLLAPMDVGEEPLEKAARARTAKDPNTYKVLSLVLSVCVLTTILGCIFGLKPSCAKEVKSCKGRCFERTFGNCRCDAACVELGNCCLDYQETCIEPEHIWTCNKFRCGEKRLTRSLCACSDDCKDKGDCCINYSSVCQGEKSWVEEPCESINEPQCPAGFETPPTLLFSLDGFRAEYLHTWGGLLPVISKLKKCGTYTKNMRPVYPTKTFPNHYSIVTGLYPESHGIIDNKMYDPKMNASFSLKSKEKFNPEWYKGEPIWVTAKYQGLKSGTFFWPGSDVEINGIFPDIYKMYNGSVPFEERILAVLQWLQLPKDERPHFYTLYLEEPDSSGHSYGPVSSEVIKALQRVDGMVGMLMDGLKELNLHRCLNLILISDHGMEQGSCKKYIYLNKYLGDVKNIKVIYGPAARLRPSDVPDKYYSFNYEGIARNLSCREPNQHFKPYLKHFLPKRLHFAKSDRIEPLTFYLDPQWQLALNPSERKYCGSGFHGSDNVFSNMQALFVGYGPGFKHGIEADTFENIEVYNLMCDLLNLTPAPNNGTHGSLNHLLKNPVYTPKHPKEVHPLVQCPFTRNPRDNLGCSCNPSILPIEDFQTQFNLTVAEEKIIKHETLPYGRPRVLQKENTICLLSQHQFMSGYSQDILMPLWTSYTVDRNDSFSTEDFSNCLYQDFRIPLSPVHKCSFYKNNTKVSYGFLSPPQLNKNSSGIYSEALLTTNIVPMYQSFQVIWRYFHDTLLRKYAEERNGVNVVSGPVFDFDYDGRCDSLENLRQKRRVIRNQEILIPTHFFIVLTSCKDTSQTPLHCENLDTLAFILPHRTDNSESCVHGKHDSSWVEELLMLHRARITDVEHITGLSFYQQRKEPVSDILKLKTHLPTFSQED
Outline: (§1)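 Human NPP1 (4−5 μg) or NPP3 (12−14 μg) cell lysate in mM 1 CaCl2, 140 NaCl, 5 KCl, 50 Tris pH 8.5, 37 °C. Compound at 100 μM, 3 min preincubation, 100 μM pNP-TMP substrate. p-Nitrophenol read at 405 nm after 15 min. Blank with enzyme added at end subtracted. Activity without compound taken as 100%. At least two independent experiments in triplicate.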

[7] = target: T2, Ectonucleoside triphosphate diphosphohydrolase 3 (Homo sapiens) (UniProt O75355); assay: Inhibition of human NTPDase3 at 100 uM using ATP as substrate preincubated for 3 mins followed by substrate addition measured after 10 mins by malachite green reagent-based assay
T2 sequence (whole entry): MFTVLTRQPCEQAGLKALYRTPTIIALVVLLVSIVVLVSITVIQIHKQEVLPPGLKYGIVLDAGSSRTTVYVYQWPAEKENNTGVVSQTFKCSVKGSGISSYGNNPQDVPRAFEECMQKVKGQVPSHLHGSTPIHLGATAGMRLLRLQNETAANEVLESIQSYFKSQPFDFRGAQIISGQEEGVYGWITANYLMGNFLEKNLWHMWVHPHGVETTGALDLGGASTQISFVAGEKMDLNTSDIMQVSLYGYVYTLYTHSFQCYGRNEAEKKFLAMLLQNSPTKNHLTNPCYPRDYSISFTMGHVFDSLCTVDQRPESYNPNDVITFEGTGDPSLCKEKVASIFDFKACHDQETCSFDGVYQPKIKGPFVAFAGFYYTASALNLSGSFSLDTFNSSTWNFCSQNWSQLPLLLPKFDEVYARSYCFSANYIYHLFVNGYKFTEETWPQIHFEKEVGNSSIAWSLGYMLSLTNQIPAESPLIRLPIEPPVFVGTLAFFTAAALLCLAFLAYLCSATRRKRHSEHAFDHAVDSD
Outline: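 Compound at 100 μM, 3 min preincubation, 100 μM ATP, 10 min. Stopped with malachite green; Pi read at 630 nm. Blank with enzyme added after stop subtracted. Activity with ATP alone taken as 100%.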

[8] = target: T3, Ectonucleotide pyrophosphatase/phosphodiesterase family member 3 (Homo sapiens) (UniProt O14638); assay: Inhibition of human NPP3 at 100 uM using pNP-TMP as substrate preincubated for 3 mins followed by substrate addition measured after 15 mins; outline: as §1
T3 sequence (whole entry): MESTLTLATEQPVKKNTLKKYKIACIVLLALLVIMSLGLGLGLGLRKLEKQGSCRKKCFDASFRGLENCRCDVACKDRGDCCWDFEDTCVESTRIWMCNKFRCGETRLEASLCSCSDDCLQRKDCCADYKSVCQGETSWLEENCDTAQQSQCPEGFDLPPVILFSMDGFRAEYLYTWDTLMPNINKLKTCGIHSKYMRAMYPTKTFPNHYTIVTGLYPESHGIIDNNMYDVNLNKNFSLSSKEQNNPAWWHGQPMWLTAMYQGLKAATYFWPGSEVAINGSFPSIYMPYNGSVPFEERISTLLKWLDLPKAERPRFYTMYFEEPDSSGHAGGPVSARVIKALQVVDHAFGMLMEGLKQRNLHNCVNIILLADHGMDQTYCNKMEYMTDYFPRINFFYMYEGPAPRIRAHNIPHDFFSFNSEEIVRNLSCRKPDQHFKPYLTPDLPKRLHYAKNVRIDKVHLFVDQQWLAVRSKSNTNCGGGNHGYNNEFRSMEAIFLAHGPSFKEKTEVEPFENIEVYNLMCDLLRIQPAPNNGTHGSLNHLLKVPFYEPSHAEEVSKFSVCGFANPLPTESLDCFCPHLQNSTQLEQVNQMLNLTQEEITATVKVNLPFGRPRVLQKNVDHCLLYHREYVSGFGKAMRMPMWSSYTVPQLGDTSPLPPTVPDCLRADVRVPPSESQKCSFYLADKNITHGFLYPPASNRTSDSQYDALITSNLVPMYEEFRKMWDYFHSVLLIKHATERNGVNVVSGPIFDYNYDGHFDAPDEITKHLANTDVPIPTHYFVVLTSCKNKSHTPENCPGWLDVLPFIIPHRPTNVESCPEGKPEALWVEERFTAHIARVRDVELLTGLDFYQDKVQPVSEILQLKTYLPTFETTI

[9] = target: T1, Ectonucleotide pyrophosphatase/phosphodiesterase family member 1 (Homo sapiens); assay: Inhibition of human NPP1 at 100 uM using ATP as substrate preincubated for 3 mins followed by substrate addition measured after 25 mins
Outline: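 Human NPP1 cell lysate in mM 1 CaCl2, 140 NaCl, 5 KCl, 50 Tris pH 8.5, 37 °C. Compound at 100 μM, 3 min preincubation, 100 μM ATP substrate. Stopped after 25 min by heating 2 min at 95 °C. Pyrophosphate measured with a commercial kit.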

[10] = Drug metabolism at 2 mM at basic pH after 5 days by 31P NMR method; format: physicochemical; details: read-out: Drug metabolism
[11] = target: P2Y purinoceptor 2 (Homo sapiens) (UniProt P41231); assay: Agonist activity at recombinant human P2RY2 expressed in AD293 cells assessed as increase in intracellular calcium levels by Fluo-4/AM dye-based spectrofluorometer; format: functional, cell-based
P2Y purinoceptor 2 (Homo sapiens), sequence (P41231 whole entry): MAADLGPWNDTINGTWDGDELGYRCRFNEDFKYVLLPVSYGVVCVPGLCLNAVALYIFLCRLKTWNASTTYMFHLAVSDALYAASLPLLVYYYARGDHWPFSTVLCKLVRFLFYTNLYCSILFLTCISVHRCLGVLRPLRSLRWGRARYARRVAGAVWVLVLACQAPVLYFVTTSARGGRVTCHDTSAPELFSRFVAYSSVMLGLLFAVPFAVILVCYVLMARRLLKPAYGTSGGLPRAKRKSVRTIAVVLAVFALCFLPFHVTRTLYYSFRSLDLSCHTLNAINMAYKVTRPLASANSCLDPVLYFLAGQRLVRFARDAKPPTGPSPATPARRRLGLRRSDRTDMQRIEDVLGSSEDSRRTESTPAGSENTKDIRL
Outline: (§2)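 Human P2Y2, P2Y4 or P2Y6 receptor stably expressed in AD293 cells. Compound at 100 μM. Agonism read as change in intracellular calcium (Δ[Ca2+]i), with UDP or UTP as control.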

[12] = target: P2Y purinoceptor 4 (Homo sapiens) (UniProt P51582); assay: Agonist activity at recombinant human P2RY4 expressed in AD293 cells assessed as increase in intracellular calcium levels by Fluo-4/AM dye-based spectrofluorometer; format: functional, cell-based; outline: as §2
P2Y purinoceptor 4 (Homo sapiens), sequence (P51582 whole entry): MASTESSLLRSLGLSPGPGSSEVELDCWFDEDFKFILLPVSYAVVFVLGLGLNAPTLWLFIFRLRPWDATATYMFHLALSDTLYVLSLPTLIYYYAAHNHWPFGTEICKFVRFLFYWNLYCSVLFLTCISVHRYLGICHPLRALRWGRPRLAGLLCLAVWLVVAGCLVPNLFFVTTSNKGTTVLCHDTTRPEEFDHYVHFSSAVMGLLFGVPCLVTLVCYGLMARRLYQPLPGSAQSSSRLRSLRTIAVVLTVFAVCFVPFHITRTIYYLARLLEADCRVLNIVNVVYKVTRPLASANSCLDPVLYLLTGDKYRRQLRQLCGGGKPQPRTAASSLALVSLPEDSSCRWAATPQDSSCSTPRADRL

[13] = target: P2Y purinoceptor 6 (Homo sapiens) (UniProt Q15077); assay: Agonist activity at recombinant human P2RY6 expressed in AD293 cells assessed as increase in intracellular calcium levels by Fluo-4/AM dye-based spectrofluorometer; format: functional, cell-based; outline: as §2
P2Y purinoceptor 6 (Homo sapiens), sequence (Q15077 whole entry): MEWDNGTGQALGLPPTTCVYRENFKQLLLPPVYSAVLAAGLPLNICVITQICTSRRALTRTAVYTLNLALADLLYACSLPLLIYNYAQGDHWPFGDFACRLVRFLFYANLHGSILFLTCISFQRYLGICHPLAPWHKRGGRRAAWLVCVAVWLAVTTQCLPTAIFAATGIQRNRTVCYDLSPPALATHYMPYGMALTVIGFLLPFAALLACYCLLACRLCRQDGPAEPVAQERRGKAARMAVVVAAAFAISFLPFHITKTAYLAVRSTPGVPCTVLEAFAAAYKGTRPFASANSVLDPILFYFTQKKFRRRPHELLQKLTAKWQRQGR

[14] = target: P2Y purinoceptor 6 (Homo sapiens) (UniProt Q15077); assay: Agonist activity at recombinant human P2RY6 expressed in AD293 cells assessed as increase in intracellular IP1 levels; format: functional, cell-based
Outline: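 Human P2Y6 receptor stably expressed in AD293 cells. Compound at 100 μM. Gq activation read as accumulation of inositol 1-phosphate (IP1).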

[15] = Stability of the compound assessed as air oxidation at room temperature at 1.8 mM after 3 weeks by 31P NMR method; format: physicochemical; details: 504 h, 1800 µM
[16] = Drug metabolism at 2 mM at pH 1.7 at room temperature after 28 days by 31P NMR method; format: physicochemical; details: read-out: Drug metabolism
[17] = Drug level treated with UTP 5'-O-Palpha,alpha-dithiophosphate-beta,gamma-methylene at 2 mM at pH 1.7 at room temperature after 25 days by 31P NMR method; format: physicochemical; details: pH 1.7, 600 h, 2000 µM
[18] = Drug metabolism at 2 mM at pH 1.7 at room temperature after 20 days by 31P NMR method; format: physicochemical; details: read-out: Drug metabolism
[19] = Drug metabolism at 2 mM at pH 11.7 at room temperature after 20 days by 31P NMR method; format: physicochemical; details: read-out: Drug metabolism

Compound: O=c1ccn([C@@H]2O[C@H](COP(O)(=S)S)[C@@H](O)[C@H]2O)c(=O)[nH]1 (some centres undefined)
Drug metabolism [3]: Metabolite_Detected
Drug metabolism [4]: Metabolite_Detected
Drug metabolism [5]: Metabolite_Detected

Compound: O=c1ccn([C@@H]2O[C@H](COP(O)(=S)SCCS)[C@@H](O)[C@H]2O)c(=O)[nH]1 (some centres undefined)
Drug metabolism [3]: Metabolite_Detected
Drug metabolism [5]: Metabolite_Detected

Compound: O=c1ccn([C@@H]2O[C@H](COP(=S)(S)OP(=O)(O)OP(=O)(O)OP(=S)(S)OC[C@H]3O[C@@H](n4ccc(=O)[nH]c4=O)[C@H](O)[C@@H]3O)[C@@H](O)[C@H]2O)c(=O)[nH]1 (some centres undefined)
degraded at 120 h, 2000 µM [1]: 6%
inhibition [6]: 80 to 100%
inhibition [7]: 24%
inhibition [8]: 27%
inhibition [9]: Active
degraded at 120 h, 2000 µM [10]: 9%
Activity [11]: inactive
Activity [12]: inactive
Activity [13]: Active
Activity [14]: Active
Stability [15]: Stable

Compound: OP(O)(=S)S
Drug metabolism [3]: Metabolite_Detected
Drug metabolism [4]: Metabolite_Detected
Drug metabolism [5]: Metabolite_Detected

More lines, now with the values ahead:

degraded at 120 h, 2000 µM [1]: 25%
half-life [2]: 11 days
Compound: Nc1nc(SCc2ccccc2)nc2c1ncn2[C@@H]1O[C@H](COP(O)(=S)OP(=O)(O)OP(=O)(O)O)[C@@H](O)[C@H]1O (some centres undefined)

Drug metabolism [3]: Metabolite_Detected
Compound: O=c1ccn([C@@H]2O[C@H](COP(=O)(O)O)[C@@H](O)[C@H]2O)c(=O)[nH]1

degraded at 672 h, 2000 µM [16]: 7%
Compound: O=c1ccn([C@@H]2O[C@H](COP(=O)(O)OP(=O)(O)O)[C@@H](O)[C@H]2O)c(=O)[nH]1 [URIDINE_DIPHOSPHATE]

Drug metabolism [17]: Metabolite_Detected
Drug metabolism [5]: Metabolite_Detected
Compound: O=P(O)(O)CP(=O)(O)O [MEDRONIC ACID]

degraded at 120 h, 2000 µM [1]: 5%
degraded at 120 h, 2000 µM [10]: 8%
degraded at 480 h, 2000 µM [18]: 11%
degraded at 480 h, 2000 µM [19]: 10%
Compound: O=c1ccn([C@@H]2O[C@H](COP(=O)(O)OP(=O)(O)OP(=O)(O)O)[C@@H](O)[C@H]2O)c(=O)[nH]1 [URIDINE TRIPHOSPHATE]
